Data: ChEMBL document CHEMBL4130386, “Notch Inhibitors from Calotropis gigantea That Induce Neuronal Differentiation of Neural Stem Cells” (J Nat Prod, 2017)
The source made the active and inactive calls. No cut-off for these calls is given here.

Tests used:
[1] = Inhibition of recombinant mouse N-terminal FLAG-tagged Notch1 (1704 to 2531 residues) expressed in human LS174T cells assessed as reduction in doxycycline-induced NICD expression after 12 hrs by Bright-Glo luciferase reporter gene assay; format: cell-based
How it was run: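 LS174T Notch cells seeded 2 × 10^4 cells/well, 12 h at 37 °C. Dox 50 ng/mL for 12 h, then Dox-free medium with samples for 12 h at 37 °C in 0.1% DMSO. Luciferase read with Bright-Glo. Viability measured in parallel by fluorometric microculture cytotoxicity assay. SD, n = 3.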

[2] = target: Gamma-secretase (Homo sapiens) (UniProt Q96BI3+Q9NZ42+Q8WW43+P49768+Q92542+P49810); test: Effect on gamma-secretase activity in human LS174T cells harboring mouse N-terminal FLAG-tagged Notch1 (1704 to 2531 residues) after 12 hrs by Western blot analysis; format: cell-based
MEB5 [3] = test: Effect on gamma-secretase activity in mouse MEB5 cells assessed as PEN2 expression at 1 uM after 24 hrs by Western blot analysis; format: cell-based
How it was run: (§1)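 MEB5 mouse neural stem cells dissociated and seeded on poly-L-lysine and fibronectin/laminin-coated 6 cm dishes in proliferation medium for 12 h. Washed with NeuroCult basal medium, then compound given in differentiation medium for 24 h. Lysates analysed by Western blot (SDS-PAGE, PVDF, ECL); γ-secretase antibody sampler kit used for γ-secretase components.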

MEB5 [4] = test: Effect on gamma-secretase activity in mouse MEB5 cells assessed as PS2 expression at 1 uM after 24 hrs by Western blot analysis; format: cell-based; how it was run: as §1
MEB5 [5] = test: Induction of neuronal differentiation in mouse MEB5 cells assessed as reduction in astrocytes at 1 uM after 4 days by GFAP staining based immunofluorescence analysis; format: functional, cell-based
LS174T = test: Effect on Notch1 (1704 to 2531 residues) expression in human LS174T cells at 0.001 to 10 uM after 12 hrs by Western blot analysis; format: functional, cell-based
How it was run: (§2)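 LS174T Notch cells (Tet-On LS174T, N-terminally FLAG-tagged mouse Notch1(1704-2531), stable 12×RBP-J luciferase reporter) seeded 1 × 10^6 cells per 6 cm dish for 12 h at 37 °C. Dox 50 ng/mL for 12 h, then fresh medium with compound for 12 h. Whole-cell lysates, SDS-PAGE, PVDF, ECL detection. Anti-Flag used for the Notch1 fragment; β-actin internal control.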

[6] = target: Neurogenic locus notch homolog protein 1 (Homo sapiens) (UniProt P46531); test: Inhibition of doxycycline-induced recombinant mouse N-terminal FLAG-tagged Notch1 (1704 to 2531 residues) activation expressed in human LS174T cells assessed as reduction in Hes5 level at 0.1 to 1 uM after 12 hrs by Western blot analysis; format: cell-based; how it was run: as §2
[7] = target: Neurogenic locus notch homolog protein 1 (Mus musculus) (UniProt Q01705); test: Inhibition of Notch1 in mouse MEB5 cells assessed as reduction in Hes5 expression at 1 uM after 24 hrs by Western blot analysis; format: cell-based; how it was run: as §1
[8] = target: Neurogenic locus notch homolog protein 1 (Homo sapiens) (UniProt P46531); test: Inhibition of doxycycline-induced recombinant mouse N-terminal FLAG-tagged Notch1 (1704 to 2531 residues) activation expressed in human LS174T cells assessed as reduction in Hes1 level at 0.1 to 1 uM after 12 hrs by Western blot analysis; format: cell-based; how it was run: as §2
MEB5 [9] = test: Effect on gamma-secretase activity in mouse MEB5 cells assessed as PS1 expression at 1 uM after 24 hrs by Western blot analysis; format: cell-based; how it was run: as §1
MEB5 [10] = test: Induction of neuronal differentiation in mouse MEB5 cells assessed as number of neurons at 1 uM after 4 days by Tuj1 staining based immunofluorescence analysis (reference value: 13.3 %); format: functional
MEB5 [11] = test: Induction of neuronal differentiation in mouse MEB5 cells assessed as increase in neurite extension length at 1 uM after 4 days by Tuj1 staining based immunofluorescence analysis relative to control; format: functional
[12] = target: Neurogenic locus notch homolog protein 1 (Mus musculus) (UniProt Q01705); test: Inhibition of Notch1 in mouse MEB5 cells assessed as reduction in Hes1 expression at 1 uM after 24 hrs by Western blot analysis; format: cell-based; how it was run: as §1
MEB5 [13] = test: Inhibition of Wnt signaling in mouse MEB5 cells assessed as reduction in beta-catenin level up to 1 uM after 12 to 24 hrs by Western blot analysis; format: cell-based
MEB5 [14] = test: Effect on gamma-secretase activity in mouse MEB5 cells assessed as nicastrin expression at 1 uM after 24 hrs by Western blot analysis; format: cell-based; how it was run: as §1
[15] = target: Neurogenic locus notch homolog protein 1 (Mus musculus) (UniProt Q01705); test: Inhibition of Notch1 in mouse MEB5 cells assessed as reduction in NICD expression at 1 uM after 24 hrs in presence of proteasome inhibitor MG132 by Western blot analysis; format: cell-based
MEB5 [16] = test: Induction of neuronal differentiation in mouse MEB5 cells assessed as neurite length at 1 uM after 4 days by Tuj1 staining based immunofluorescence analysis (reference value: 14.3 micrometer); format: functional
[17] = target: Neurogenic locus notch homolog protein 1 (Mus musculus) (UniProt Q01705); test: Inhibition of Notch1 in mouse MEB5 cells assessed as reduction in NICD expression at 1 uM after 24 hrs by Western blot analysis; format: cell-based; how it was run: as §1
MEB5 [18] = test: Induction of neuronal differentiation in mouse MEB5 cells assessed as increase in neurite extension length at 10 uM after 4 days by Tuj1 staining based immunofluorescence analysis relative to control; format: functional
How it was run: (§3)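 MEB5 mouse neurospheres were chemically dissociated and seeded at 2 × 10^6 cells/well on coverslips coated with poly-L-lysine and fibronectin/laminin. After 12 h in proliferation medium, cells were washed with NeuroCult basal medium and treated for 4 days in differentiation medium. They were then fixed in 4% paraformaldehyde and immunostained for Tuj-1 (neurons) and GFAP (astrocytes), with TO-PRO-3 nuclear counterstain. Confocal imaging used four fields per well and three wells per condition, covering over 4000 cells and 670 neurites per sample.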

MEB5 [19] = test: Induction of neuronal differentiation in mouse MEB5 cells assessed as number of neurons at 10 uM after 4 days by Tuj1 staining based immunofluorescence analysis (reference value: 13.3 %); format: functional; how it was run: as §3
[20] = target: Neurogenic locus notch homolog protein 1 (Mus musculus) (UniProt Q01705); test: Inhibition of recombinant mouse Notch1-RAMIC expressed in MEB5 cells assessed as reduction in doxycycline-induced NICD expression at 10 uM after 12 hrs by Western blot analysis; format: cell-based
How it was run: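 Dissociated MEB5 cells were seeded at 2 × 10^6 cells/well in 6 cm dishes coated with poly-L-lysine and fibronectin/laminin. After 12 h in proliferation medium, cells were washed with serum-free NeuroCult basal medium and treated in differentiation medium with 10 μM for 12 h. Whole-cell lysates were run on SDS-PAGE and immunoblotted for NICD, with ECL detection.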

[21] = target: Neurogenic locus notch homolog protein 1 (Mus musculus) (UniProt Q01705); test: Inhibition of recombinant mouse Notch1-RAMIC expressed in MEB5 cells harboring TP1 assessed as luciferase activity at 10 uM after 12 hrs by Dual-Glo luciferase assay (reference value: 0.258); format: cell-based
MEB5 [22] = test: Induction of neuronal differentiation in mouse MEB5 cells assessed as neurite length at 10 uM after 4 days by Tuj1 staining based immunofluorescence analysis (reference value: 14.3 micrometer); format: functional; how it was run: as §3
MEB5 [23] = test: Induction of neuronal differentiation in mouse MEB5 cells assessed as reduction in astrocytes at 10 uM after 4 days by GFAP staining based immunofluorescence analysis; format: functional, cell-based; how it was run: as §3

Chain of Neurogenic locus notch homolog protein 1 (Homo sapiens) (P46531 whole entry, the tested form may be a part): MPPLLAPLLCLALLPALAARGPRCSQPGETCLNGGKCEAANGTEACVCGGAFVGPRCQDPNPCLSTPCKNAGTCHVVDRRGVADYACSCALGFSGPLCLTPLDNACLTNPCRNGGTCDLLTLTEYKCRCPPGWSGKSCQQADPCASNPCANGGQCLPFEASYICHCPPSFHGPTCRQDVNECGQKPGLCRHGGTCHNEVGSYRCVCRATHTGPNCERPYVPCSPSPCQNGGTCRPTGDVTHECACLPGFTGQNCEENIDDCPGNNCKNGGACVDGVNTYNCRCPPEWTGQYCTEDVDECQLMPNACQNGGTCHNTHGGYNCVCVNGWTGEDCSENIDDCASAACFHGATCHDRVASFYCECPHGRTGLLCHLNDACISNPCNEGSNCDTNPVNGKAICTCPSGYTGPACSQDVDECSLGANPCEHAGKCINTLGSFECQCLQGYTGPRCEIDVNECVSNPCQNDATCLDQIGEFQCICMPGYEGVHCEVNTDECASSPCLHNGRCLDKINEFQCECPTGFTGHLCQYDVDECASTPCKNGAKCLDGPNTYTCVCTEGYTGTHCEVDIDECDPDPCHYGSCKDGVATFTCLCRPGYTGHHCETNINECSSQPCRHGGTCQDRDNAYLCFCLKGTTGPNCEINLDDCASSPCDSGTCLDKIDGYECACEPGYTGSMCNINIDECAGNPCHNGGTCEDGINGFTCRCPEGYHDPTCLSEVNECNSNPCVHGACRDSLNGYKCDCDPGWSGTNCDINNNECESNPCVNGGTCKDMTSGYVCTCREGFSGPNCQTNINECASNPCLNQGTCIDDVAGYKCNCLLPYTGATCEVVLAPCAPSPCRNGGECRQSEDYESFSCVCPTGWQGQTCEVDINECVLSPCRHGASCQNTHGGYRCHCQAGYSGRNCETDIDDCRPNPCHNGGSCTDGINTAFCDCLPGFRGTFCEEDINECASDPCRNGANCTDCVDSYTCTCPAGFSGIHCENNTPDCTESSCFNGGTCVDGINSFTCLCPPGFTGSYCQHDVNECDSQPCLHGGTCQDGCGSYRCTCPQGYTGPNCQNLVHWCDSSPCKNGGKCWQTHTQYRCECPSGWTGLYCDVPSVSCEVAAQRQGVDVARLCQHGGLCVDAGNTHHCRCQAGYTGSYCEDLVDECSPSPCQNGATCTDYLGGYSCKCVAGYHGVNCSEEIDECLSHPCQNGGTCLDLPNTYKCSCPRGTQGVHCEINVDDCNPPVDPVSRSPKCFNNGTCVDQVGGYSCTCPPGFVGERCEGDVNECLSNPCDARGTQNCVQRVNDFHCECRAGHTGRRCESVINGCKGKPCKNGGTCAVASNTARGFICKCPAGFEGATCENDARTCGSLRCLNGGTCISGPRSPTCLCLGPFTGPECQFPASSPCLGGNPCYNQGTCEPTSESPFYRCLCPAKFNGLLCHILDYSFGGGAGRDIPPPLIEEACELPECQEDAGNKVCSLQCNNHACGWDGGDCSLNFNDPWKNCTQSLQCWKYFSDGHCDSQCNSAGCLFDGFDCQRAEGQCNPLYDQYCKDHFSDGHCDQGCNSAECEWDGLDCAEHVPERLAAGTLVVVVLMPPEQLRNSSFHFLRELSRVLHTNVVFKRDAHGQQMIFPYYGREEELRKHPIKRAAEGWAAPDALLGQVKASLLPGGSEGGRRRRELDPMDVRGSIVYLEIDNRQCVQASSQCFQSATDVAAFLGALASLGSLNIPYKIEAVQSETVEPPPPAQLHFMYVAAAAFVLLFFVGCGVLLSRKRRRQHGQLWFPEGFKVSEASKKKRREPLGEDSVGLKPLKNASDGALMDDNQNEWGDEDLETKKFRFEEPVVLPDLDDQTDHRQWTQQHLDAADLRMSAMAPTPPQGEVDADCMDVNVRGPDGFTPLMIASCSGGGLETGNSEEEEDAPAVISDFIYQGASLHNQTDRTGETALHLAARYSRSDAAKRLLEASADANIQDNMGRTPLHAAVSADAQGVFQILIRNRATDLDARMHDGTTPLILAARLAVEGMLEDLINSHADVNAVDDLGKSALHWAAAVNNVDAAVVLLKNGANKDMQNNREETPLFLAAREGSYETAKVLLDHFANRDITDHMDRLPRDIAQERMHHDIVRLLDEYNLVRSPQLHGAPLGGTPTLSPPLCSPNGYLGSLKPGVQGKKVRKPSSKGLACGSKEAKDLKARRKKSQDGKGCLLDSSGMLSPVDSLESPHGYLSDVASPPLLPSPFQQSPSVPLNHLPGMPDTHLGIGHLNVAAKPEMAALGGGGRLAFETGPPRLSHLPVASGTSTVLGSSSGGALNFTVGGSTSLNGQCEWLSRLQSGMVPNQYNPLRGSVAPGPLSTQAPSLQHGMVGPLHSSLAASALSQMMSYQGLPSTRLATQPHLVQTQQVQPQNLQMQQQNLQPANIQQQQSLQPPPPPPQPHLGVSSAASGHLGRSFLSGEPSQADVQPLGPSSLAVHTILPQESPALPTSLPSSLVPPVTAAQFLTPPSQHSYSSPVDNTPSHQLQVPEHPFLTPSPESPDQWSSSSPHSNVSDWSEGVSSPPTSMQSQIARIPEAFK
Chain of Neurogenic locus notch homolog protein 1 (Mus musculus) (Q01705 whole entry, the tested form may be a part): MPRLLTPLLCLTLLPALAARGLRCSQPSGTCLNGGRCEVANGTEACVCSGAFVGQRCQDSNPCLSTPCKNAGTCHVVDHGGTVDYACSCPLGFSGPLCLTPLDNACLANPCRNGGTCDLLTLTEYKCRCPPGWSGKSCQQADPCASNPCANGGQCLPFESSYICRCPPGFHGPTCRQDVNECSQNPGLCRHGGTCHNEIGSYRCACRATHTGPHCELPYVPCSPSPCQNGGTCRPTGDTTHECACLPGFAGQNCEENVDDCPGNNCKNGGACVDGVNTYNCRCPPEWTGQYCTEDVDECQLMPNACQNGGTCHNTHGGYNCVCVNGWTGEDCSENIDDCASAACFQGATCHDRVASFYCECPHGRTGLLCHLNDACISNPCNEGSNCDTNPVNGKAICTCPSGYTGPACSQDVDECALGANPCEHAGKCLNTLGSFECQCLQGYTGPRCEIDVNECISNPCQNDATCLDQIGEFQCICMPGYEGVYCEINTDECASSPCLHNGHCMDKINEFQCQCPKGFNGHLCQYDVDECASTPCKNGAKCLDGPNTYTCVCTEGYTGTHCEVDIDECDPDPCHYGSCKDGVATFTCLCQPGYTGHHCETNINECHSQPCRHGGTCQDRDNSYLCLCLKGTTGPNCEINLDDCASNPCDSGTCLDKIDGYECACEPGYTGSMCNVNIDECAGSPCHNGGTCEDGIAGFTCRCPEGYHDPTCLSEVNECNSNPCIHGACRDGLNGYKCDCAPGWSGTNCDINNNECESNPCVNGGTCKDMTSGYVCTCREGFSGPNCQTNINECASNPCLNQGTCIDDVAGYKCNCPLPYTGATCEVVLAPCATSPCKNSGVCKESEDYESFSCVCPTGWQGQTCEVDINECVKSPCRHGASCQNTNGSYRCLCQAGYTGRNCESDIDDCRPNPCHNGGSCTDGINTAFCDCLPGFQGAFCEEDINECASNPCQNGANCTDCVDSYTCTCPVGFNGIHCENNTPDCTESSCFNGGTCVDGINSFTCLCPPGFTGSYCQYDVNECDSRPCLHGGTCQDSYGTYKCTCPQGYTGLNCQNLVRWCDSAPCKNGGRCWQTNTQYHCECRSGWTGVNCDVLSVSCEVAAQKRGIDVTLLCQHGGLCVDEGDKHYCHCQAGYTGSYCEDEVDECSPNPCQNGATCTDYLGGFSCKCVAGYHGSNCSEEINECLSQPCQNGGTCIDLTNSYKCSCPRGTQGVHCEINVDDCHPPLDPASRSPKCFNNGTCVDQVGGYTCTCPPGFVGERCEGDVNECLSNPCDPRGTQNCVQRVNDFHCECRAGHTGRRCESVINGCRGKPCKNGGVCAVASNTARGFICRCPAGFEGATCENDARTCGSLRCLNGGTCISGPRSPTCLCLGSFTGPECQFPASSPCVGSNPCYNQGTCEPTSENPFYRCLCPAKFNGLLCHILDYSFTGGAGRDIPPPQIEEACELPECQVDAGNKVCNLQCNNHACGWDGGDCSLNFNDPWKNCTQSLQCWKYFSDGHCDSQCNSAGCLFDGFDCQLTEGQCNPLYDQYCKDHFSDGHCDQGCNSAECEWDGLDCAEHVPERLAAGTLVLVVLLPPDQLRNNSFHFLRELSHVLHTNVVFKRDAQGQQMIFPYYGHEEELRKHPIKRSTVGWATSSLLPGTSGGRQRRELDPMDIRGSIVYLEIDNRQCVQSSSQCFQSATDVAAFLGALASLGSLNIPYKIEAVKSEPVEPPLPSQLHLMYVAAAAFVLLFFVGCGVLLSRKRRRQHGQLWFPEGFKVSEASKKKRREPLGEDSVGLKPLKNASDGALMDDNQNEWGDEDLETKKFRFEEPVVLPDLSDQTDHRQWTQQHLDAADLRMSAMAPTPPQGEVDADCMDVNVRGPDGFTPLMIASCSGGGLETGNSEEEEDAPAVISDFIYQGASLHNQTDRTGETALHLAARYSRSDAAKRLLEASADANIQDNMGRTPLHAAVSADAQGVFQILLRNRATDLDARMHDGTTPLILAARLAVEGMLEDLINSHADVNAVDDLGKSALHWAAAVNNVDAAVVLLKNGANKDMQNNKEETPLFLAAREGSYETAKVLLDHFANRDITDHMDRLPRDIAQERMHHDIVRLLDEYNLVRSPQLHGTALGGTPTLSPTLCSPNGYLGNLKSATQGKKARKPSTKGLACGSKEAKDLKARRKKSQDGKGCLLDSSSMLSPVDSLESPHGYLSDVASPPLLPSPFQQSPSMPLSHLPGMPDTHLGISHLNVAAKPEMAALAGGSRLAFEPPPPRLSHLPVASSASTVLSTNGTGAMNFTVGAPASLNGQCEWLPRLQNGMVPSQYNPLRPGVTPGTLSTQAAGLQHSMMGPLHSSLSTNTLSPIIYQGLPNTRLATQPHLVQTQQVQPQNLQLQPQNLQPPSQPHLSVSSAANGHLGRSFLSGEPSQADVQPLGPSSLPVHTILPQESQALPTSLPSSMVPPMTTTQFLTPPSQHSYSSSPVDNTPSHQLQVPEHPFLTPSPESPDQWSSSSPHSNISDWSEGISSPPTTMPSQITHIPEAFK

For `C[C@@H]1C[C@@]2(N=CCS2)[C@]2(O)O[C@@H]3C[C@@]4(C=O)[C@@H](CC[C@@H]5[C@@H]4CC[C@]4(C)[C@@H](C6=CC(=O)OC6)[C@H](O)C[C@]54O)C[C@H]3O[C@@H]2O1`, the inhibition [1] was “Dose-dependent effect”.
With `C[C@@H]1C[C@H](O)[C@]2(O)O[C@@H]3C[C@@]4(C=O)[C@@H](CC[C@@H]5[C@@H]4CC[C@]4(C)[C@@H](C6=CC(=O)OC6)CC[C@]54O)C[C@H]3O[C@@H]2O1` the inhibition [1] was “Dose-dependent effect” and the Activity [2] was “inactive”.
For `C[C@@H]1C[C@@]2(NC(=O)CS2)[C@]2(O)O[C@@H]3C[C@@]4(C=O)[C@@H](CC[C@@H]5[C@@H]4CC[C@]4(C)[C@@H](C6=CC(=O)OC6)CC[C@]54O)C[C@H]3O[C@@H]2O1`, the inhibition [1] was “Dose-dependent effect”.
In the case of `C[C@@H]1C[C@@]2(N=CCS2)[C@]2(O)O[C@@H]3C[C@@]4(C=O)[C@@H](CC[C@@H]5[C@@H]4CC[C@]4(C)[C@@H](C6=CC(=O)OC6)CC[C@]54O)C[C@H]3O[C@@H]2O1` [USCHARIN], the Activity (MEB5 [3]) is reported as “inactive”, the Activity (MEB5 [4]) is reported as “inactive” and the Activity (MEB5 [5]) is reported as “Active”. The Activity (LS174T) was “inactive”, the inhibition [6] was “Active” and the inhibition [7] was “Active”. For the same molecule, the inhibition [8] was “Active”, the Activity (MEB5 [9]) was “inactive” and the Activity (MEB5 [10]) was 20.8%. For the same molecule, the Activity (MEB5 [11]) was 36%, the inhibition [12] was “Active” and the inhibition (MEB5 [13]) was “inactive”. For the same molecule, the Activity (MEB5 [14]) was “inactive”, the inhibition [15] was “inactive” and the Activity (MEB5 [16]) was 19.5 um. For the same molecule, the inhibition [1] was “Dose-dependent effect”, the Activity [2] was “inactive” and the inhibition [17] was “Active”.
In the case of `CC(=O)O[C@H]1C[C@@H](C)O[C@H]2O[C@@H]3C[C@@H]4CC[C@@H]5[C@H](CC[C@]6(C)[C@@H](C7=CC(=O)OC7)CC[C@]56O)[C@@]4(C=O)C[C@H]3O[C@]21O`, the inhibition [1] is reported as “Dose-dependent effect” and the Activity [2] is reported as “inactive”.
For `C[C@H](NC(=O)Cc1cc(F)cc(F)c1)C(=O)N[C@H](C(=O)OC(C)(C)C)c1ccccc1`, the Activity (MEB5 [18]) was 43%, the Activity (MEB5 [19]) was 19.7% and the inhibition [20] was “Active”. For the same molecule, the inhibition [6] was “Active”, the inhibition [8] was “Active” and the Activity [21] was 0.004. The Activity (MEB5 [22]) was 20.5 um and the Activity (MEB5 [23]) was “Active”.
With `C[C@@H]1C[C@@]2(NCCS2)[C@]2(O)O[C@@H]3C[C@@]4(C=O)[C@@H](CC[C@@H]5[C@@H]4CC[C@]4(C)[C@@H](C6=CC(=O)OC6)CC[C@]54O)C[C@H]3O[C@@H]2O1` the inhibition [1] was “Dose-dependent effect”.
In the case of `C[C@@H]1CC(=O)[C@]2(O)O[C@@H]3C[C@@]4(C=O)[C@@H](CC[C@@H]5[C@@H]4CC[C@]4(C)[C@@H](C6=CC(=O)OC6)CC[C@]54O)C[C@H]3O[C@@H]2O1`, the inhibition [1] is reported as “Dose-dependent effect”.
With `COC(=O)[C@@]1(O)C[C@@H](C)O[C@H]1O[C@@H]1C[C@@H]2CC[C@@H]3[C@H](CC[C@]4(C)[C@@H](C5=CC(=O)OC5)[C@H](O)C[C@]34O)[C@@]2(C=O)C[C@H]1O` the inhibition [1] was “Dose-dependent effect”.
